This is an account of results in ChEMBL document CHEMBL4145449, “Synthesis and biological evaluation of novel thiazole- VX-809 hybrid derivatives as F508del correctors by QSAR-based filtering tools” (Eur J Med Chem, 2018).

Holding throughout (assay type): cell-based
The subject of assay [1] is Cystic fibrosis transmembrane conductance regulator (Homo sapiens), P13569 [F508del]. Kind of assay: Synergistic corrector activity at CFTR F508-del mutant (unknown origin) expressed in human CFBE41o cells harboring HS-YFP preincubated for 24 hrs followed by forskolin/genistein stimulation for 30 mins in presence of VX-809 by fluorescence assay. The method in brief:
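CFBE41o- cells co-expressing F508del-CFTR and HS-YFP treated 24 h with compound (2, 10 or 25 μM) together with VX-809 (1 μM), then stimulated 30 min at 37 °C with forskolin (20 μM) and genistein (50 μM). Iodide influx (final 100 mM) measured as HS-YFP quenching rate.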

The target in assay [2] is Cystic fibrosis transmembrane conductance regulator (Homo sapiens, UniProt P13569, F508DEL). Kind of assay: Corrector activity at CFTR F508-del mutant (unknown origin) expressed in human CFBE41o cells harboring HS-YFP preincubated for 24 hrs followed by forskolin/genistein stimulation for 30 mins by fluorescence assay.
For assay [3], the system named is Cystic fibrosis transmembrane conductance regulator (Homo sapiens), P13569 [F508del]. Nature of the assay: Potentiator activity at CFTR F508-del mutant (unknown origin) expressed in human CFBE41o cells harboring HS-YFP assessed as increase in forskolin-stimulated aninon permeability up to 25 uM after 30 mins by fluorescence assay. The method, boiled down: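 F508del-CFTR/HS-YFP CFBE41o- cells were rescued by 24 h incubation at 27 °C, then exposed 30 min to forskolin (20 μM) plus test compound in PBS. Iodide added to final 100 mM; HS-YFP quenching rate (initial slope dF/dt) from exponential fit of final 10 s, normalized to initial background-subtracted fluorescence; compared with forskolin alone.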

The source made the active and inactive calls. The calls are words filed in the database; no cut-off is given here.

Chain of Cystic fibrosis transmembrane conductance regulator (P13569 as listed by the source): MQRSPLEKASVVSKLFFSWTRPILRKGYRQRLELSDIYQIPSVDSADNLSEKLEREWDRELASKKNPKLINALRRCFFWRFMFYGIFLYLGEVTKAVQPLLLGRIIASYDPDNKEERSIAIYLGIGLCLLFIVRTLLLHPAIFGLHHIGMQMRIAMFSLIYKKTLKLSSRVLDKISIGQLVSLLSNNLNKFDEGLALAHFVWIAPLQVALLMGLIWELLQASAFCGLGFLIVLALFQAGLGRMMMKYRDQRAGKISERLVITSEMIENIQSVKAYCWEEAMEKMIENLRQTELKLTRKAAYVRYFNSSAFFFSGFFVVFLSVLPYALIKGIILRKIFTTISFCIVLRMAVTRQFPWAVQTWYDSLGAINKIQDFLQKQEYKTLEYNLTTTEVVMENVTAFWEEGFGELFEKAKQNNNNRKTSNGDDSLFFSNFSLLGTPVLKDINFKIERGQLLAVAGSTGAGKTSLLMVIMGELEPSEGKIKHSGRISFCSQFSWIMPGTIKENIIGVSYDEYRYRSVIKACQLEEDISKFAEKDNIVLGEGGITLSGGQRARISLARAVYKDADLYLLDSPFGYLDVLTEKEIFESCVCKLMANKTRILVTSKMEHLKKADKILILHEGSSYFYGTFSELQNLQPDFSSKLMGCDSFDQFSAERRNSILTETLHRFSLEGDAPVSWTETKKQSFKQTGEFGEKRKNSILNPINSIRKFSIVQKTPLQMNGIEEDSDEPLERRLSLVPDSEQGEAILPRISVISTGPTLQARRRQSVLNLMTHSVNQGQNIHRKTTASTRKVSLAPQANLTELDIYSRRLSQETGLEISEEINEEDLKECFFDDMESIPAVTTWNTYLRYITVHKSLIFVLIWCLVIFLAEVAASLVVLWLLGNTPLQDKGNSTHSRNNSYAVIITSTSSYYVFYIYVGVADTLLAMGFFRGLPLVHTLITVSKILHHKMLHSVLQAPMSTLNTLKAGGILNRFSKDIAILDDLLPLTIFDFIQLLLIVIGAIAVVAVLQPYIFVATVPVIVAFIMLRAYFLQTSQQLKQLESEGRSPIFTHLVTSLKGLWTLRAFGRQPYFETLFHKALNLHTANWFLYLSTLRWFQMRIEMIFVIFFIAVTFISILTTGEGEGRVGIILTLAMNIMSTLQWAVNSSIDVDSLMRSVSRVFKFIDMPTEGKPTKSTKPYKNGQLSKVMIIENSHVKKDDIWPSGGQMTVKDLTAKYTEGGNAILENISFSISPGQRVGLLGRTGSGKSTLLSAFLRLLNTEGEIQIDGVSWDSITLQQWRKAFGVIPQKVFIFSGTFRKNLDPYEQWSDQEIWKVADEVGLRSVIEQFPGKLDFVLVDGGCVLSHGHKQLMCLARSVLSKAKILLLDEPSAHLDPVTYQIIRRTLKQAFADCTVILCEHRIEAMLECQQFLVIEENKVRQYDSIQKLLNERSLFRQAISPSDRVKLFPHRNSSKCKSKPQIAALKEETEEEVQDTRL
Chain of Cystic fibrosis transmembrane conductance regulator (Homo sapiens), P13569 [F508del] (P13569 as listed by the source): as above

For `O=C(O)c1ccc(-c2csc(NC(=O)C3(c4ccc5c(c4)OCO5)CC3)n2)cc1`, the result in assay [1] and in assay [3] was inactive. The EC50 in assay [2] (read-out: EC50) was > 5 µM; in assay [2] (read-out: pEC50 (converted)) it was > 5.01 µM.

On to `CC(=O)Nc1ccc(-c2csc(NC(=O)C3(c4ccc5c(c4)OCO5)CC3)n2)cc1`, for which the result in assay [1] and in assay [3] was inactive. Also, the EC50 is > 5 µM in assay [2] (read-out: EC50) and > 5.01 µM in assay [2] (read-out: pEC50 (converted)). Consider `Cc1cc(C)c2cc(C#N)c(NCCNC(=O)c3ccccc3)nc2c1`, for which the EC50 in assay [2] (read-out: pEC50 (converted)) was > 100 µM. With `NC(=O)CN1CCN(c2nc(-c3cccnc3)nc3c2CN(Cc2ccccc2)CC3)CC1`, the EC50 in assay [2] (read-out: pEC50 (converted)) is 100 µM. As to `Cc1sc(NC(=O)C2(c3ccc4c(c3)OCO4)CC2)nc1-c1cccc(Cl)c1`, the result in assay [1] and in assay [3] was inactive. Further, in assay [2] (read-out: EC50), the EC50 stood at 2.3 µM. Regarding `Cc1cc(C)c2cc(C#N)c(NCCCNC(=O)c3ccccn3)nc2c1`, the EC50 in assay [2] (read-out: pEC50 (converted)) is 100 µM. Turning to `Fc1ccc(CN2CCc3nc(-c4ccccn4)nc(NCCCN4CCCC4)c3C2)cc1`, the EC50 in assay [2] (read-out: pEC50 (converted)) is 0.2 µM.

Take `CCOC(=O)c1sc(NC(=O)C2(c3ccc4c(c3)OCO4)CC2)nc1-c1cccc(Cl)c1`: the outcome in assay [1] and in assay [3] was inactive. Moreover, the EC50 in assay [2] (read-out: EC50) was 0.55 µM. As for `COc1ccc(CN2CCc3nc(-c4ccccn4)nc(N4CCN(CCN(C)C)CC4)c3C2)cc1`, in assay [2] (read-out: pEC50 (converted)), the EC50 is 100 µM.

For `O=C(Nc1nc(-c2cccc(Cl)c2)cs1)C1(c2ccc3c(c2)OCO3)CC1`, the outcome in assay [1] and in assay [3] was inactive. Besides, the EC50 in assay [2] (read-out: EC50) is 8.2 µM. For the compound `C=CCc1cc(-c2sc(NC(=O)C(C)(C)C)nc2C)nn1C(=O)Nc1ccc(OC)cc1`, the EC50 in assay [2] (read-out: pEC50 (converted)) is 0.933 µM. For `Cc1sc(NC(=O)C2(c3ccc4c(c3)OC(F)(F)O4)CC2)nc1-c1ccc(Br)cc1`, the result in assay [1] and in assay [3] was inactive. The EC50 in assay [2] (read-out: EC50) amounted to 3.8 µM.

For the compound `Cc1cc(C)c2cc(C#N)c(N3CCN(C(=O)c4ccncc4)CC3)nc2c1`, the EC50 in assay [2] (read-out: pEC50 (converted)) is 100 µM. With `CC(=O)NCCCNc1nc(-c2ccccn2)nc2c1CN(Cc1ccc(F)cc1)CC2`, the EC50 in assay [2] (read-out: pEC50 (converted)) was 0.2 µM. Same read-out and setting: the same measure for `COc1ccc(Cl)cc1Cc1cc(-c2sc(NC(=O)C(C)(C)C)nc2C)nn1C(=O)NCCO`: 3.02 µM.

In the case of `COc1ccc(NC(=O)n2nc(-c3sc(NC(=O)C(C)(C)C)nc3C)cc2Cc2cc(Cl)ccc2OC)cc1`, in assay [2] (read-out: pEC50 (converted)), the EC50 is 1 µM.

Take `Cc1nc(NC(=O)C(C)(C)C)sc1-c1cc(Cc2ccccc2)n(C(=O)NCc2ccccc2)n1`: in assay [2] (read-out: pEC50 (converted)), the EC50 was 0.759 µM. Same read-out and setting: the same measure for `NC(=O)C1CCN(c2nc(-c3cccnc3)nc3c2CN(Cc2ccccc2)CC3)CC1`: > 100 µM.

On to `CN(C)CCN1CCN(c2nc(-c3ccccn3)nc3c2CN(S(=O)(=O)c2ccccc2)CC3)CC1`, for which the EC50 in assay [2] (read-out: pEC50 (converted)) is 100 µM. As to `Cc1sc(NC(=O)C2(c3ccc4c(c3)OC(F)(F)O4)CC2)nc1-c1cccc(Cl)c1`, the outcome in assay [1] and in assay [3] was inactive. In addition, in assay [2] (read-out: EC50), the EC50 was 5.4 µM.

In the case of `CCOC(=O)n1nc(-c2sc(NC(=O)C(C)(C)C)nc2C)cc1Cc1ccccc1`, the EC50 in assay [2] (read-out: pEC50 (converted)) is 8.51 µM. As to `CCOC(=O)c1sc(NC(=O)C2(c3ccc4c(c3)OCO4)CC2)nc1-c1ccc(Cl)cc1`, the outcome in assay [1] and in assay [3] was inactive. Further, in assay [2] (read-out: EC50), the EC50 came to 0.9 µM. Consider `Cc1cc(C)c2cc(C#N)c(NCCNC(=O)c3ccccn3)nc2c1`, for which, in assay [2] (read-out: pEC50 (converted)), the EC50 is > 100 µM. With `CN(C)CCN1CCN(c2nc(-c3ccccn3)nc3c2CN(Cc2ccc(F)cc2)CC3)CC1`, in assay [2] (read-out: pEC50 (converted)), the EC50 was 100 µM. On to `CN1CCN(CCCNc2nc(-c3ccncc3)nc3c2CN(Cc2ccccc2)CC3)CC1`, for which the EC50 in assay [2] (read-out: pEC50 (converted)) is 100 µM.

With `Cc1sc(NC(=O)C2(c3ccc4c(c3)OCO4)CC2)nc1-c1ccc(F)cc1`, the result in assay [1] and in assay [3] was inactive. Also, the EC50 in assay [2] (read-out: EC50) came out at 0.9 µM. As for `O=C(Nc1nc(-c2ccc(O)cc2)cs1)C1(c2ccc3c(c2)OC(F)(F)O3)CC1`, the result in assay [1] and in assay [3] was inactive. The EC50 in assay [2] (read-out: EC50) was determined as 1.7 µM. In the case of `COc1ccc(Cl)cc1Nc1nc(-c2sc(NC(=O)C(C)(C)C)nc2C)cs1`, in assay [2] (read-out: pEC50 (converted)), the EC50 is 0.708 µM.

Take `O=C(c1ccccc1)c1sc(NC(=O)C2(c3ccc4c(c3)OCO4)CC2)nc1-c1ccccc1`: the result in assay [1] and in assay [3] was inactive. Besides, in assay [2] (read-out: EC50), the EC50 turned out to be 0.087 µM.

`COc1ccc(NC(=O)c2cc(-c3sc(NC(=O)C(C)(C)C)nc3C)n(-c3ccc(Br)cc3)n2)cc1`: the EC50 in assay [2] (read-out: pEC50 (converted)) is 3.39 µM. For the compound `O=C(Nc1nc(-c2ccc(O)cc2)cs1)C1(c2ccc3c(c2)OCO3)CC1`, the outcome in assay [1] and in assay [3] was inactive. Moreover, in assay [2] (read-out: EC50), the EC50 was 1.8 µM. `COc1ccccc1C(=O)NCCCNc1nc2cc(C)cc(C)c2cc1C#N`: the EC50 in assay [2] (read-out: pEC50 (converted)) is > 100 µM.

With `CSc1cccc(NC(=O)C2(c3ccc4c(c3)OCO4)CC2)c1`, the outcome in assay [1] and in assay [3] was inactive. Also, the EC50 in assay [2] (read-out: EC50) was 8 µM. `O=C(Nc1nc(-c2ccc(Br)cc2)cs1)C1(c2ccc3c(c2)OCO3)CC1`: the result in assay [1] and in assay [3] was inactive. Besides, the EC50 in assay [2] (read-out: EC50) was determined as 4.9 µM. For `CCN(C(C)=O)C1CCN(c2nc(-c3ccccn3)nc3c2CN(Cc2ccc(Cl)cc2)CC3)C1` (stereo unspecified), the EC50 in assay [2] (read-out: pEC50 (converted)) is 100 µM. As to `O=C(Nc1nc(-c2ccc(I)cc2)cs1)C1(c2ccc3c(c2)OCO3)CC1`, the result in assay [1] and in assay [3] was inactive. For the same compound, the EC50 in assay [2] (read-out: EC50) turned out to be 1.2 µM. Consider `O=C(Nc1nc(-c2ccc(Cl)cc2)cs1)C1(c2ccc3c(c2)OCO3)CC1`, for which the result in assay [1] and in assay [3] was inactive. For the same compound, the EC50 in assay [2] (read-out: EC50) was found to be 2.9 µM. In the case of `CN(C)CCN1CCN(c2nc(-c3ccncc3)nc3c2CN(Cc2ccccc2)CC3)CC1`, the EC50 in assay [2] (read-out: pEC50 (converted)) is 100 µM.

Regarding `COc1ccc(Cl)cc1Cc1cc(-c2sc(NC(=O)C(C)(C)C)nc2C)nn1C(=O)N1CCOCC1`, the EC50 in assay [2] (read-out: pEC50 (converted)) was 1 µM.

`O=C(Nc1nc(-c2cccc(F)c2)cs1)C1(c2ccc3c(c2)OCO3)CC1`: the result in assay [1] and in assay [3] was inactive. Also, the EC50 in assay [2] (read-out: EC50) is 2.1 µM. With `Cc1sc(NC(=O)C2(c3ccc4c(c3)OCO4)CC2)nc1-c1ccccc1`, the outcome in assay [1] and in assay [3] was inactive. Moreover, in assay [2] (read-out: EC50), the EC50 was 1.6 µM. As for `CC(=O)c1sc(NC(=O)C2(c3ccc4c(c3)OCO4)CC2)nc1C`, the outcome in assay [1] and in assay [3] was inactive. `O=C(Nc1nc(-c2cccc(O)c2)cs1)C1(c2ccc3c(c2)OC(F)(F)O3)CC1`: the result in assay [1] and in assay [3] was inactive. Besides, the EC50 in assay [2] (read-out: EC50) turned out to be 1.3 µM.

For `Cc1sc(NC(=O)C2(c3ccc4c(c3)OCO4)CC2)nc1-c1ccc(C(=O)O)cc1`, the outcome in assay [1] and in assay [3] was inactive. Further, in assay [2] (read-out: EC50), the EC50 is 2.9 µM.

`Cc1cc(C)c2cc(C#N)c(N3CCN(C(=O)c4cccnc4)CC3)nc2c1`: the EC50 in assay [2] (read-out: pEC50 (converted)) is 100 µM. On to `Cc1sc(NC(=O)C2(c3ccc4c(c3)OCO4)CC2)nc1-c1ccc(Cl)cc1`, for which the outcome in assay [1] and in assay [3] was inactive. Moreover, the EC50 in assay [2] (read-out: EC50) is 2.9 µM. In the case of `CN(C)CCN1CCN(c2nc(-c3cccnc3)nc3c2CN(Cc2ccccc2)CC3)CC1`, the EC50 in assay [2] (read-out: pEC50 (converted)) is > 100 µM. Consider `COc1ccc(C(=O)N2CCN(c3nc4cc(C)cc(C)c4cc3C#N)CC2)cc1`, for which the EC50 in assay [2] (read-out: pEC50 (converted)) was 100 µM. For the compound `CN1CCN(CCCNc2nc(-c3cccnc3)nc3c2CN(Cc2ccccc2)CC3)CC1`, the EC50 in assay [2] (read-out: pEC50 (converted)) was > 100 µM. For the compound `O=C(Nc1nc(-c2cccc(Cl)c2)cs1)C1(c2ccc3c(c2)OC(F)(F)O3)CC1`, the outcome in assay [1] and in assay [3] was inactive.

As to `CN(C)CCN1CCN(c2nc(-c3ccccn3)nc3c2CN(C(=O)c2ccccc2)CC3)CC1`, the EC50 in assay [2] (read-out: pEC50 (converted)) is 100 µM. `COc1cccc(C(=O)N2CCN(c3nc4cc(C)cc(C)c4cc3C#N)CC2)c1`: the EC50 in assay [2] (read-out: pEC50 (converted)) was 100 µM. Same read-out and setting: the same measure for `Cc1cc(C)c2cc(C#N)c(N3CCN(C(=O)c4ccccn4)CC3)nc2c1`: 100 µM; for `C=CCc1cc(-c2sc(NC(=O)C(C)(C)C)nc2C)nn1C(=O)Nc1ccccc1`: 3.02 µM. Regarding `Cc1sc(NC(=O)C2(c3ccc4c(c3)OCO4)CC2)nc1-c1ccc(Br)cc1`, the outcome in assay [1] and in assay [3] was inactive. Also, the EC50 in assay [2] (read-out: EC50) turned out to be 1.9 µM. For `CCOC(=O)c1sc(NC(=O)C2(c3ccc4c(c3)OCO4)CC2)nc1-c1ccc(Br)cc1`, the outcome in assay [1] and in assay [3] was inactive. Moreover, the EC50 in assay [2] (read-out: EC50) was 0.3 µM. With `COc1ccccc1C(=O)N1CCN(c2nc3cc(C)cc(C)c3cc2C#N)CC1`, the EC50 in assay [2] (read-out: pEC50 (converted)) is 100 µM. Turning to `Cc1cc(C)c2cc(C#N)c(NCCCNC(=O)c3ccncc3)nc2c1`, the EC50 in assay [2] (read-out: pEC50 (converted)) is 13.2 µM.

On to `Cc1sc(NC(=O)C2(c3ccc4c(c3)OCO4)CC2)nc1-c1ccc(O)cc1`, for which the outcome in assay [1] and in assay [3] was inactive. In addition, the EC50 in assay [2] (read-out: EC50) was found to be 3.9 µM.
